Test results taken from ChEMBL document CHEMBL1909541, “Hantzsch reaction: synthesis and characterization of some new 1,4-dihydropyridine derivatives as potent antimicrobial and antioxidant agents” (Eur J Med Chem, 2011).

Tests used:
Assay type in all cases: functional
Escherichia coli [1] = test: Antibacterial activity against Escherichia coli ATCC 25922 at 0.25 mg/mL after 24 hrs by agar-well diffusion method; settings: ATCC 25922, 24 h, read-out: IZ
How it was run: (§1)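 Well diffusion on Mueller-Hinton agar seeded with 24 h old cultures. Test compounds dissolved in DMSO at 1, 0.5 and 0.25 mg/mL. 6 mm wells were punched with a sterile cork borer, test solutions added, and plates incubated 24 h at 37 °C.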

Staphylococcus aureus [2] = test: Antibacterial activity against Staphylococcus aureus ATCC 25923 at 0.25 mg/mL after 24 hrs by agar-well diffusion method; settings: ATCC 25923, 24 h, read-out: IZ; how it was run: as §1
Escherichia coli [3] = test: Antibacterial activity against Escherichia coli ATCC 25922 at 0.5 mg/mL after 24 hrs by agar-well diffusion method; settings: ATCC 25922, 24 h, read-out: IZ; how it was run: as §1
Staphylococcus aureus [4] = test: Antibacterial activity against Staphylococcus aureus ATCC 25923 at 1 mg/mL after 24 hrs by agar-well diffusion method; settings: ATCC 25923, 24 h, read-out: IZ; how it was run: as §1
Pseudomonas aeruginosa [5] = test: Antibacterial activity against Pseudomonas aeruginosa ATCC 27853 at 0.5 mg/mL after 24 hrs by agar-well diffusion method; settings: ATCC 27853, 24 h, read-out: IZ; how it was run: as §1
Escherichia coli [6] = test: Antibacterial activity against Escherichia coli ATCC 25922 at 1 mg/mL after 24 hrs by agar-well diffusion method; settings: ATCC 25922, 24 h, read-out: IZ; how it was run: as §1
Pseudomonas aeruginosa [7] = test: Antibacterial activity against Pseudomonas aeruginosa ATCC 27853 at 1 mg/mL after 24 hrs by agar-well diffusion method; settings: ATCC 27853, 24 h, read-out: IZ; how it was run: as §1
Staphylococcus aureus [8] = test: Antibacterial activity against Staphylococcus aureus ATCC 25923 at 0.5 mg/mL after 24 hrs by agar-well diffusion method; settings: ATCC 25923, 24 h, read-out: IZ; how it was run: as §1
Pseudomonas aeruginosa [9] = test: Antibacterial activity against Pseudomonas aeruginosa ATCC 27853 at 0.25 mg/mL after 24 hrs by agar-well diffusion method; settings: ATCC 27853, 24 h, read-out: IZ; how it was run: as §1
Candida albicans [10] = test: Antifungal activity against Candida albicans MTCC 3017 at 0.25 mg/mL after 72 hrs by agar-well diffusion method; settings: MTCC 3017, 72 h, read-out: DIZ
How it was run: (§2)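 Fungal spore suspensions made in normal saline were spread onto agar adjusted to pH 5.7, then dried 1 h at 37 °C. Wells were cut and loaded with test compounds in DMSO at different concentrations, with a DMSO control. Plates run in triplicate at 25 °C for 72 h. Read-out was inhibition zone diameter.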

[11] = Antifungal activity against Chrysosporium keratinophilum MTCC 2827 at 1 mg/mL after 72 hrs by agar-well diffusion method; how it was run: as §2
[12] = tested on: Radical scavenging activity; test: Antioxidant activity assessed as DPPH free radical scavenging activity at 100 uM after 30 mins
How it was run: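 Sample brought to 1 mL with MeOH and mixed with 3 mL fresh 0.1 mM DPPH. Kept 30 min in the dark, then absorbance read at 517 nm. A DPPH control without sample was included. Scavenging (%) = [(Abs control − Abs sample)/Abs control] × 100.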

Candida albicans [13] = test: Antifungal activity against Candida albicans MTCC 3017 at 1 mg/mL after 72 hrs by agar-well diffusion method; settings: MTCC 3017, 72 h, read-out: DIZ; how it was run: as §2
Aspergillus flavus [14] = test: Antifungal activity against Aspergillus flavus MTCC 3306 at 0.25 mg/mL after 72 hrs by agar-well diffusion method; settings: MTCC 3306, 72 h, read-out: DIZ; how it was run: as §2
[15] = Antifungal activity against Chrysosporium keratinophilum MTCC 2827 at 0.5 mg/mL after 72 hrs by agar-well diffusion method; how it was run: as §2
Aspergillus flavus [16] = test: Antifungal activity against Aspergillus flavus MTCC 3306 at 1 mg/mL after 72 hrs by agar-well diffusion method; settings: MTCC 3306, 72 h, read-out: DIZ; how it was run: as §2
[17] = Antifungal activity against Chrysosporium keratinophilum MTCC 2827 at 0.25 mg/mL after 72 hrs by agar-well diffusion method; how it was run: as §2
Candida albicans [18] = test: Antifungal activity against Candida albicans MTCC 3017 at 0.5 mg/mL after 72 hrs by agar-well diffusion method; settings: MTCC 3017, 72 h, read-out: DIZ; how it was run: as §2
Aspergillus flavus [19] = test: Antifungal activity against Aspergillus flavus MTCC 3306 at 0.5 mg/mL after 72 hrs by agar-well diffusion method; settings: MTCC 3306, 72 h, read-out: DIZ; how it was run: as §2

Structure (SMILES) | zone of inhibition at 250 µg/mL (Escherichia coli [1]) [mm] | zone of inhibition at 250 µg/mL (Staphylococcus aureus [2]) [mm] | zone of inhibition at 500 µg/mL (Escherichia coli [3]) [mm] | zone of inhibition at 1000 µg/mL (Staphylococcus aureus [4]) [mm] | zone of inhibition at 500 µg/mL (Pseudomonas aeruginosa [5]) [mm] | zone of inhibition at 1000 µg/mL (Escherichia coli [6]) [mm] | zone of inhibition at 1000 µg/mL (Pseudomonas aeruginosa [7]) [mm] | zone of inhibition at 500 µg/mL (Staphylococcus aureus [8]) [mm] | zone of inhibition at 250 µg/mL (Pseudomonas aeruginosa [9]) [mm] | zone of inhibition at 250 µg/mL (Candida albicans [10]) [mm] | inhibition zone (IZ) [11] [mm] | Activity [12] [%] | zone of inhibition at 1000 µg/mL (Candida albicans [13]) [mm] | zone of inhibition at 250 µg/mL (Aspergillus flavus [14]) [mm] | inhibition zone (IZ) [15] [mm] | zone of inhibition at 1000 µg/mL (Aspergillus flavus [16]) [mm] | inhibition zone (IZ) [17] [mm] | zone of inhibition at 500 µg/mL (Candida albicans [18]) [mm] | zone of inhibition at 500 µg/mL (Aspergillus flavus [19]) [mm]
CN[C@@H]1[C@H](O[C@H]2[C@H](O[C@H]3[C@H](O)[C@@H](O)[C@H](N=C(N)N)[C@@H](O)[C@@H]3N=C(N)N)O[C@@H](C)[C@]2(O)C=O)O[C@@H](CO)[C@H](O)[C@H]1O [STREPTOMYCIN] | 8 | 9 | 10 | 15 | 13 | 16 | 16 | 10 | 11 | – | – | – | – | – | – | – | – | – | –
COC(=O)C1=C(C)NC(C)=C(C(=O)OC)C1c1c[nH]nc1-c1ccc(SC)cc1 | 1 | 2 | 2 | 6 | 4 | 4 | 6 | 3 | 3 | 0 | 0 | 32.2 | 0 | 0 | 0 | 0 | 0 | 0 | 0
COC(=O)C1=C(C)NC(C)=C(C(=O)OC)C1c1c[nH]nc1-c1ccc(Cl)cc1 | 5 | 3 | 8 | 8 | 7 | 10 | 9 | 6 | 4 | 0 | 5 | 29.4 | 3 | 1 | 4 | 6 | 2 | 1 | 3
COC(=O)C1=C(C)NC(C)=C(C(=O)OC)C1c1c[nH]nc1-c1ccc(Cl)cc1Cl | 2 | 2 | 3 | 6 | 4 | 6 | 8 | 3 | 2 | 0 | 5 | 35.2 | 3 | 0 | 1 | 3 | 0 | 0 | 2
COC(=O)C1=C(C)NC(C)=C(C(=O)OC)C1c1c[nH]nc1-c1ccc(-c2ccccc2)cc1 | 8 | 5 | 10 | 9 | 8 | 13 | 10 | 7 | 7 | 0 | 3 | 25.3 | 0 | 2 | 2 | 5 | 0 | 0 | 4
Cc1cc(C(C)(C)C)c(O)c(C(C)(C)C)c1 | – | – | – | – | – | – | – | – | – | – | – | 72.4 | – | – | – | – | – | – | –
COC(=O)C1=C(C)NC(C)=C(C(=O)OC)C1c1c[nH]nc1-c1ccc(OC)cc1 | 2 | 2 | 4 | 6 | 4 | 7 | 7 | 4 | 2 | 0 | 0 | 30.2 | 0 | 0 | 0 | 0 | 0 | 0 | 0
CCOC(=O)C1=C(C)NC(C)=C(C(=O)OCC)C1c1c[nH]nc1-c1ccc(Cl)cc1Cl | 2 | 5 | 4 | 11 | 9 | 6 | 12 | 7 | 7 | 1 | 4 | 29.2 | 4 | 2 | 2 | 3 | 1 | 1 | 2
CCOC(=O)C1=C(C)NC(C)=C(C(=O)OCC)C1c1c[nH]nc1-c1ccc(OC)cc1 | 5 | 6 | 8 | 13 | 7 | 12 | 10 | 8 | 5 | 2 | 3 | 30.3 | 3 | 0 | 2 | 2 | 0 | 1 | 1
OC(Cn1cncn1)(Cn1cncn1)c1ccc(F)cc1F [FLUCONAZOLE] | – | – | – | – | – | – | – | – | – | 20 | 17 | – | 22 | 10 | 15 | 13 | 14 | 21 | 11
CCOC(=O)C1=C(C)NC(C)=C(C(=O)OCC)C1c1c[nH]nc1-c1cc(Cl)sc1Cl | 8 | 8 | 10 | 13 | 12 | 16 | 15 | 9 | 10 | 2 | 5 | 32 | 5 | 3 | 2 | 4 | 2 | 2 | 3
COC(=O)C1=C(C)NC(C)=C(C(=O)OC)C1c1c[nH]nc1-c1cc(Cl)sc1Cl | 5 | 4 | 7 | 10 | 3 | 10 | 7 | 8 | 1 | 0 | 4 | 30.3 | 3 | 0 | 2 | 3 | 1 | 2 | 2
